These results are taken from PubChem BioAssay.

A word on the inhibition: it is the drop in the measured response relative to a control, in per cent.

The source made the active and inactive calls.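 How the source made its calls, unless noted: active means fluorescence slope after compound addition differing from the mean of all tested samples at 99.7% confidence, mostly higher but some lower; inactive means the rest.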

Experiment [1] in a line: inhibitors of TNFa-induced NFkB p65 translocation, primary screen, imaging, HUVEC, MLSMR starter and 10KST1 sets (AID 438;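 active means inhibition above 20% together with a positive visual image hit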;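 further: compound added about 3h40 before a 20 min TNFalpha stimulation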;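 on inhibition: signal is the nuclear over cytoplasmic p65 intensity ratio per well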). Particulars: HUVEC TNFa-induced p65 nuclear translocation; cell count: measured here: nuclei count (cytotoxicity indicator), at 2.08 µM; inhibition: at 2 µM, stronger effect = higher value, 0% TNFa-plus-vehicle, 100% no-TNFa wells.
Experiment [2] can be described thus: inhibitors of mutant huntingtin aggregation, primary screen, imaging, exon1htt(103Q)mCFP cells, high-content imaging (AID 483;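 active means visual image review flags a hit and inhibition of aggregation exceeds 20%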;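 further: compound exposure lasted 3 days before fixation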;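 on nuclei count: percent of the per-plate median nuclei count of sample wells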). The conditions noted are these: exon1htt(103Q)mCFP cell line, aggregate imaging, at 2 µM; inhibition of aggregation: stronger effect = higher value; nuclei count: measured here: cell count, toxicity.
Experiment [3] in a line: inhibitors of E-selectin induction by TNFa, primary screen, imaging, HUVEC, immunofluorescence, MLSMR starter and 10KST1 sets (AID 487;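 active means visually confirmed hit in the image check and inhibition above 20%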;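 on inhibition: signal is fraction of cell area covered by stained E-selectin grains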;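 on nuclei count: 100% = median nuclei count of all wells on the same plate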). The conditions noted are these: HUVEC TNFalpha-induced E-selectin immunofluorescence imaging, at 2 µM; inhibition: stronger effect = higher value; nuclei count: measured here: cell number, toxicity.
The target of experiment [4] is Voltage-gated potassium channel subunit beta-2 (Rattus norvegicus) (UniProt P62483). The experiment can be described thus: KvBeta enzyme negative modulators, primary screen, biochemical, NADPH fluorescence (AID 622;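 active means fluorescence slope higher than the sample average by over 3 SD, cut at about -0.22 in these data, passing the limit was not always enough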;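 further: slope of raw intensity against log time taken from 70 to 1610 s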). The conditions noted are these: recombinant KvBeta, 4-cyanobenzaldehyde reduction, at 10 µM, stronger effect = higher value.
Experiment [5] shares this target. The experiment can be described thus: KvBeta positive modulators, primary screen, biochemical, NADPH fluorescence (AID 623;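 active means NADPH fluorescence slope more negative than the mean of all samples by about 3 SD, 99.7% confidence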;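 further: fluorescence intensity change per second fitted from 20 to 320 s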). The conditions noted are these: Recombinant KvBeta, NADPH fluorescence decrease slope, 10 min; at 10 µM; stronger effect = lower value.
Experiment [6] has as its target Muscarinic acetylcholine receptor M4 (Homo sapiens) (UniProt P08173). The experiment can be described thus: compounds altering M4/GIRK thallium flux, either direction, primary screen, M4 allosteric agonist project, cell-based, HEK293 M4/GIRK, BTC-AM (AID 625).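 Further: thallium influx through GIRK channels coupled to M4 in HEK293 cells with BTC-AM dye.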 Particulars: at 10 µM, actives lie on both sides. In short, it runs like this: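 Material: M4/GIRK1/GIRK2 stable HEK293 cell line. Medium: pH 7.3 thallium assay buffer. Dosing: single compound concentration, 10 µM final. Schedule: 1 h dye loading, 2 min kinetic read. Measured by: kinetic fluorescence with BTC-AM dye. Read-out: post-addition slope, 15–24 s, of baseline-normalized fluorescence. Benchmarks: carbachol and DMSO controls.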

Experiment [7] is described as follows: inhibitors of Sendai virus-induced IRF3 signaling, primary screen, TLR/RLR signaling modifier project, cell-based, Sendai virus stimulus, luciferase, 10K MLSCN set (AID 602276;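 active means inhibition at or above 50% at 10 µM; inactive means inhibition below 50%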;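 further: firefly luciferase from ISG56 promoter only with Renilla not read in this screen; 0% = Sendai virus plus DMSO and 100% = medium plus DMSO without virus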). Particulars: HEK293 RL24 IRF3 luciferase reporter, at 10 µM, stronger effect = higher value.
Experiment [8] can be described thus: inhibitors of poly I:C-induced TLR3 signaling, primary screen, cell-based, poly I:C stimulus, luciferase, 10K MLSCN set (AID 602277;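 active means inhibition of the reporter signal at or above 50%; inactive means inhibition below 50%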). Particulars: HEK293-TLR3 RL24 IRF3 luciferase reporter, at 10 µM, stronger effect = higher value.

Sequence of Voltage-gated potassium channel subunit beta-2 (Rattus norvegicus) (P62483 whole entry, looked up): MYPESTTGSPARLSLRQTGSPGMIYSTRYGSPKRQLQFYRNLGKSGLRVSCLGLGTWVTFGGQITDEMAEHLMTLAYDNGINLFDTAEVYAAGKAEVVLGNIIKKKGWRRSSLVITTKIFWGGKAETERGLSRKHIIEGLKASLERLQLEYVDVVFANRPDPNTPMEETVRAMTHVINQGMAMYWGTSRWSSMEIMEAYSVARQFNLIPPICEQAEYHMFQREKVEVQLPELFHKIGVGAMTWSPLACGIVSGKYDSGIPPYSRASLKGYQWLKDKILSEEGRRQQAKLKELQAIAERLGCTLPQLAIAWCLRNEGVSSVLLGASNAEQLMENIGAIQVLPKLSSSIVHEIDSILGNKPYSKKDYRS
Sequence of Muscarinic acetylcholine receptor M4 (Homo sapiens) (P08173 whole entry, looked up): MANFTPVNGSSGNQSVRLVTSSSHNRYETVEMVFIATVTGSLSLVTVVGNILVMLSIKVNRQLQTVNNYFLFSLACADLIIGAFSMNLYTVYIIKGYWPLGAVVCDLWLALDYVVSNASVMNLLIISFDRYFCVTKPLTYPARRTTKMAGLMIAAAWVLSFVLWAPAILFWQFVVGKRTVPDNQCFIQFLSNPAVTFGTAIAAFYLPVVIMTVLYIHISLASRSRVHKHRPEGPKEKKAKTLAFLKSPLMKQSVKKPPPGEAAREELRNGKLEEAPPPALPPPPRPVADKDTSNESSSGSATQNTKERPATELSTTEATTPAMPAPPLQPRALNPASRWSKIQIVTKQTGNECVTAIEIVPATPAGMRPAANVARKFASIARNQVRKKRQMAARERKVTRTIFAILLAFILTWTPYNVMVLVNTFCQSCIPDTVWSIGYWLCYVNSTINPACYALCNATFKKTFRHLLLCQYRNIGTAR

Take `Cc1ccc(C2CC(c3cccc(Br)c3)Nc3nnnn32)cc1` (centres undefined): the cell count in experiment [1] was 460. The inhibition in experiment [1] is -10% (inactive); in experiment [3], -1.3% (inactive); in experiment [7], 25.2% (inactive); in experiment [8], 26% (inactive). The inhibition of aggregation in experiment [2] is -4.9% (inactive). Moreover, the values for the nuclei count in experiment [2] and in experiment [3] were 90.9% and 79.9%, respectively. Also, the fluorescence slope in experiment [4] is -0.579 (inactive); in experiment [6], 0.00604 (inactive). Also, the NADPH fluorescence slope in experiment [5] is 1.4e-05 (inactive).

As for `CC(Sc1nnc(-c2cc3ccccc3o2)n1-c1ccccc1)C(=O)O` (centres undefined), the cell count in experiment [1] turned out to be 613. Also, the inhibition in experiment [1] is 0.8% (inactive); in experiment [3], -223% (inactive); in experiment [7] it was 21.2% (inactive); in experiment [8] it was 39.8% (inactive). The inhibition of aggregation in experiment [2] was 14.7% (inactive). For the same compound, the nuclei count in experiment [2] is 105%; in experiment [3], 108%. Also, the fluorescence slope is -0.585 (inactive) in experiment [4] and 0.00554 (inactive) in experiment [6]. The NADPH fluorescence slope in experiment [5] is -5.2e-05 (inactive).

Regarding `O=C(COC(=O)Cc1cccc(C(F)(F)F)c1)NCC1CCCO1` (centres undefined), the cell count in experiment [1] came to 704. For the same compound, the inhibition is 3.3% (inactive) in experiment [1], -199% (inactive) in experiment [3], -6.76% (inactive) in experiment [7] and 2.06% (inactive) in experiment [8]. Besides, the inhibition of aggregation in experiment [2] was 3% (inactive). Also, the values for the nuclei count in experiment [2] and in experiment [3] were 106% and 134%, respectively. Moreover, the results for the fluorescence slope in experiment [4] and in experiment [6] were -0.497 (inactive) and 0.00505 (inactive), respectively. The NADPH fluorescence slope in experiment [5] is -0.000214 (inactive).

As for `COC(=O)c1ccccc1NC(=O)Nc1cc(C)cc(C)n1`, the cell count in experiment [1] was 205. Moreover, the inhibition in experiment [1] is 0.9% (inactive); in experiment [3], 10.8% (inactive); in experiment [7], 6.32% (inactive); in experiment [8], 99% (active). In addition, the inhibition of aggregation in experiment [2] was -2.4% (inactive). Besides, the nuclei count in experiment [2] stood at 71.9%; in experiment [3], 140%. Moreover, the fluorescence slope in experiment [4] was -0.504 (inactive); in experiment [6] it was 0.00537 (inactive). Besides, the NADPH fluorescence slope in experiment [5] is -2.5e-05 (inactive).

As to `CC(=O)Oc1cccc(/C=c2\sc3nc(-c4ccco4)nn3c2=O)c1`, the cell count in experiment [1] turned out to be 324. Further, the inhibition in experiment [1] was -0.6% (inactive); in experiment [3], -69.5% (inactive); in experiment [7] it was 21.5% (inactive); in experiment [8] it was 16.1% (inactive). Further, the inhibition of aggregation in experiment [2] was -30% (inactive). For the same compound, the nuclei count came out at 103% in experiment [2] and 80.7% in experiment [3]. The fluorescence slope in experiment [4] is -0.549 (inactive); in experiment [6] it was 0.00624 (inactive). The NADPH fluorescence slope in experiment [5] was -3e-05 (inactive).

Take `O=C(NCCN1CCN(c2ccccc2)CC1)c1ccc(NC(=O)C2CCCO2)cc1` (centres undefined): the cell count in experiment [1] was 562. Further, the inhibition was -21.6% (inactive) in experiment [1], -135% (inactive) in experiment [3], 3.22% (inactive) in experiment [7] and 6.35% (inactive) in experiment [8]. For the same compound, the inhibition of aggregation in experiment [2] was -9% (inactive). Further, the values for the nuclei count in experiment [2] and in experiment [3] were 99.2% and 114%, respectively. Also, the fluorescence slope is -0.468 (inactive) in experiment [4] and 0.00539 (inactive) in experiment [6]. Further, the NADPH fluorescence slope in experiment [5] is 5.8e-06 (inactive).

As to `O=C(CN1CCOCC1)N1CCN(C(=O)CN2CCOCC2)CC1`, the cell count in experiment [1] came to 557. The inhibition in experiment [1] was -51% (inactive); in experiment [3], -63.9% (inactive); in experiment [7] it was 12.4% (inactive); in experiment [8], 17.7% (inactive). Besides, in experiment [2], the inhibition of aggregation was -14% (inactive). For the same compound, the nuclei count in experiment [2] and in experiment [3] was 120% each time. Besides, the values for the fluorescence slope in experiment [4] and in experiment [6] were -0.468 (inactive) and 0.00604 (inactive), respectively. Further, in experiment [5], the NADPH fluorescence slope is 9.6e-05 (inactive).

Turning to `CCC(c1nnnn1CCOC)N(Cc1ccc(C)cc1)Cc1cc2cc(OC)ccc2[nH]c1=O` (centres undefined), in experiment [1], the cell count is 519. Also, the inhibition is 1.9% (inactive) in experiment [1], -127% (inactive) in experiment [3], 19% (inactive) in experiment [7] and 27.8% (inactive) in experiment [8]. Moreover, the inhibition of aggregation in experiment [2] is 11.8% (inactive). Also, the nuclei count came to 99.2% in experiment [2] and 134% in experiment [3]. The fluorescence slope is -0.565 (inactive) in experiment [4] and 0.00576 (inactive) in experiment [6]. For the same compound, in experiment [5], the NADPH fluorescence slope was -5.3e-05 (inactive).

In the case of `CCCCn1c(CN2CCN(CCO)CC2)nc2ccccc21`, in experiment [1], the cell count amounted to 611. The inhibition in experiment [1] is 6.2% (inactive); in experiment [3], 44.3% (inactive); in experiment [7], 2.03% (inactive); in experiment [8], 19.1% (inactive). The inhibition of aggregation in experiment [2] was -17.9% (inactive). Also, the nuclei count was 112% in experiment [2] and 84.5% in experiment [3]. Further, the fluorescence slope in experiment [4] is -0.468 (inactive); in experiment [6], 0.00452 (inactive). Moreover, the NADPH fluorescence slope in experiment [5] was -0.000309 (inactive).

`CCC1Oc2ccccc2N(CC(=O)Nc2ccc(OC)cc2OC)C1=O` (centres undefined): in experiment [1], the cell count is 726. The inhibition is 44.3% (active) in experiment [1], -57% (inactive) in experiment [3], -2.59% (inactive) in experiment [7] and 4.28% (inactive) in experiment [8]. The inhibition of aggregation in experiment [2] is -17.4% (inactive). Moreover, the nuclei count in experiment [2] came out at 117%; in experiment [3], 127%. In addition, the figures for the fluorescence slope in experiment [4] and in experiment [6] were -0.533 (inactive) and 0.00464 (inactive), respectively. Besides, the NADPH fluorescence slope in experiment [5] is -0.000132 (inactive).

In the case of `CCCc1nc2ccccc2c(=O)n1NC(=O)c1c(O)c2cccc3c2n(c1=O)CCC3`, the cell count in experiment [1] worked out at 554. For the same compound, the inhibition was -15.1% (inactive) in experiment [1], -150% (inactive) in experiment [3], 7.44% (inactive) in experiment [7] and 6.93% (inactive) in experiment [8]. For the same compound, the inhibition of aggregation in experiment [2] is -12.2% (inactive). The nuclei count is 92% in experiment [2] and 120% in experiment [3]. In addition, the fluorescence slope in experiment [4] is -0.391 (inactive); in experiment [6] it was 0.00863 (inactive). In addition, the NADPH fluorescence slope in experiment [5] was -0.000105 (inactive).

For `O=S(=O)(c1ccccc1)N1CCN(C2CCCCCCC2)CC1`, the cell count in experiment [1] stood at 221. For the same compound, the inhibition in experiment [1] is 9.7% (inactive); in experiment [3] it was -53.1% (inactive); in experiment [7], -8.03% (inactive); in experiment [8] it was -10% (inactive). Moreover, in experiment [2], the inhibition of aggregation is 9% (inactive). In addition, the nuclei count in experiment [2] came out at 80.6%; in experiment [3] it was 148%. Further, the fluorescence slope in experiment [4] is -0.479 (inactive); in experiment [6] it was 0.00309 (inactive). Also, in experiment [5], the NADPH fluorescence slope is -1.1e-05 (inactive).

For `CCCCNC(=O)Nc1ccnn1C1CCCCC1`, the cell count in experiment [1] worked out at 909. Moreover, the inhibition in experiment [1] is -7.5% (inactive); in experiment [3], -34.1% (inactive); in experiment [7], 17% (inactive); in experiment [8] it was 18.1% (inactive). The inhibition of aggregation in experiment [2] was -8.6% (inactive). For the same compound, the nuclei count in experiment [2] was 100%; in experiment [3], 105%. Further, the fluorescence slope is -0.56 (inactive) in experiment [4] and 0.0186 (active) in experiment [6]. In addition, the NADPH fluorescence slope in experiment [5] was -1.6e-05 (inactive).

With `O=C(O)C1C2CCC(O2)C1C(=O)Nc1cccc(F)c1` (centres undefined), the cell count in experiment [1] worked out at 596. Moreover, the inhibition in experiment [1] is -2% (inactive); in experiment [3] it was -56.8% (inactive); in experiment [7], 20.3% (inactive); in experiment [8] it was 19.5% (inactive). For the same compound, the inhibition of aggregation in experiment [2] is -0.8% (inactive). The values for the nuclei count in experiment [2] and in experiment [3] were 109% and 104%, respectively. The fluorescence slope in experiment [4] is -0.435 (inactive); in experiment [6] it was 0.00527 (inactive). Moreover, the NADPH fluorescence slope in experiment [5] is -3.5e-06 (inactive).
